Measurements gathered from unrelated publications.
Each line is one published result; the experiments were not run side by side.
FLT3 D835Y: Receptor-type tyrosine-protein kinase FLT3 (FLT3, Homo sapiens, UniProt P36888, D835Y)
FLT3: Receptor-type tyrosine-protein kinase FLT3 (FLT3, Homo sapiens, UniProt P36888)
FLT3 R834Q: Receptor-type tyrosine-protein kinase FLT3 (FLT3, Homo sapiens, UniProt P36888, R834Q)
FLT3 D835H: Receptor-type tyrosine-protein kinase FLT3 (FLT3, Homo sapiens, UniProt P36888, D835H)
FLT3 D835V: Receptor-type tyrosine-protein kinase FLT3 (FLT3, Homo sapiens, UniProt P36888, D835V)
FLT3 N841I: Receptor-type tyrosine-protein kinase FLT3 (FLT3, Homo sapiens, UniProt P36888, N841I)
FLT3 ITD: Receptor-type tyrosine-protein kinase FLT3 (FLT3, Homo sapiens, UniProt P36888, ITD)

SMILES | target | assay | setting | endpoint | value
CC(C)CC(=O)N1CCc2nc(-c3ccc(Br)cc3)nc(N(C)Cc3ccccc3)c2C1 | FLT3 D835Y | cell-free assay, competition with immobilised ligand | 0.1 µM | remaining binding | 100%
Cc1cnc(NC2CCOCC2)nc1-n1cnc(C(=O)NC(CN)c2cc(F)cc(Cl)c2)c1 (stereo not shown) | FLT3 | enzyme activity, inhibitor, radiometric | 1 µM | remaining activity | 94%
O=C(Nc1cnn(-c2csc(C(=O)NC3COC3)c2)c1)Nc1c(F)cccc1Cl | FLT3 | enzyme activity, inhibitor | 5 µM | remaining activity | 99.2%
Cc1ccc(C(=O)Nc2ccc(CN3CCN(C)CC3)c(C(F)(F)F)c2)cc1C#Cc1cnc2cccnn12 | FLT3 R834Q | enzyme activity, inhibitor | 23.5 nM | remaining activity | 5%
COc1cc(Cl)c(C(=O)N[C@@H](CN[C@H]2CC[C@@H](N)CC2)Cc2ccc(C#N)cc2)cc1-c1ccc(CN[C@H](C)c2ccc(C)cc2)o1 | FLT3 | enzyme activity, inhibitor | 1 µM | remaining activity | 103%
Fc1cccc(-n2cnc3c(NCc4nc5c(F)c(F)ccc5[nH]4)nc(N4CCOCC4)nc32)c1 | FLT3 D835H | binding, competition with immobilised ligand | 10 µM | binding vs control | 42%
Cc1cc(NC(=O)c2cccc3cc(-c4cccc5[nH]nc(N)c45)ccc23)ccc1F | FLT3 | enzyme activity, inhibitor | 0.1 µM | activity vs control | 109%
CC(C)(C)c1nc2c(s1)c1nc(N)ncc1c1ccc(NS(=O)(=O)c3c(F)cccc3F)c(F)c12 | FLT3 | enzyme activity, inhibitor, radiometric | 1 µM | remaining activity | 104%
CC1CCCN1c1nccc(-c2cnn3ncccc23)n1 (stereo not shown) | FLT3 D835V | binding | 1 µM | remaining binding | 79%
O=C1NC(=O)c2cc(Nc3ccc(F)cc3)c(Nc3ccc(F)cc3)cc21 | FLT3 | cell-free assay | 0.5 µM | remaining signal | 91.5%
F[C@@H]1CCN(c2nccc(-c3cnn4ncccc34)n2)C1 | FLT3 N841I | binding | 1 µM | remaining binding | 100%
Cc1cnc(Nc2ccc(C(=O)N3CCC(N4CCCC4)CC3)cc2)nc1-c1cc2ccccc2s1 | Receptor-type tyrosine-protein kinase FLT3 (FLT3, Homo sapiens, UniProt P36888, K663Q) | binding, competition with immobilised ligand | 1 µM | remaining binding | 2.2%
O=C1NC(c2ccccn2)Sc2ccccc21 (stereo not shown) | Receptor-type tyrosine-protein kinase FLT3 (FLT3, Homo sapiens, UniProt P36888, D835V/ITD) | cell-free assay, competition with immobilised ligand | 1 µM | remaining binding | 83%
c1cnn2ncc(-c3ccnc(N4CCC45COC5)n3)c2c1 | FLT3 N841I | binding | 1 µM | remaining binding | 72%
COc1cc2ncnc(Nc3ccc(F)c(Cl)c3)c2cc1OCCCN1CCOCC1 | FLT3 | cell-free assay | 0.5 µM | remaining signal | 56.5%
O=c1nc(-c2ccccn2)sc2ccccc12 | FLT3 N841I | binding, competition with immobilised ligand | 1 µM | remaining binding | 74%
CC(C)c1ccc(NC(=O)c2cccs2)c(-c2nc3ccccc3[nH]c2=O)c1 | FLT3 | enzyme activity, inhibitor | 1 µM | activity vs control | 51%

SMILES | target | assay | setting | endpoint | value
O=C(Nc1cccnn1)N1CCC(=Cc2cccc(Oc3ccc(C(F)(F)F)cn3)c2)CC1 | FLT3 D835Y | cell-free assay, competition with immobilised ligand | 1 µM | remaining binding | 100%
Oc1cccc(-c2nc(N3CCOCC3)c3oc4ncccc4c3n2)c1 | FLT3 | cell-free assay | 0.5 µM | remaining signal | 87.1%
N#Cc1ccc(Nc2ccc3[nH]c(=O)[nH]c3c2)c(Cl)c1 | FLT3 D835Y | cell-free assay, competition with immobilised ligand | 1 µM | remaining binding | 94%
Cc1cnn2ncc(-c3ccnc(N(C)C)n3)c2c1 | FLT3 D835Y | binding | 1 µM | remaining binding | 81%
Nc1ncnc2occ(-c3ccc(NC(=O)Nc4cc(C(F)(F)F)ccc4F)cc3)c12 | FLT3 D835V | cell-free assay, inhibitor | 20 µM | remaining signal | 0%
CCN(CC)CCNC(=O)c1c(C)[nH]c(/C=C2\C(=O)Nc3ccc(F)cc32)c1C | FLT3 | enzyme activity, inhibitor | 1 µM | remaining activity | 1%
Cc1ccc(C(=O)NCc2ccsc2)cc1C#Cc1cn(C(C)C)c2ncnc(N)c12 | FLT3 D835Y | enzyme activity, inhibitor | 1 µM | activity vs control | 118%
O=C(NCCCN1CCOCC1)c1ccc(Nc2nccc(-c3cc4ccccc4s3)n2)cc1 | FLT3 | binding, competition with immobilised ligand | 1 µM | remaining binding | 61%
COc1cc2c(Nc3ccc(Br)cc3F)ncnc2cc1OCC1CCN(C)CC1 | FLT3 | cell-free assay | 0.5 µM | remaining signal | 43.7%
C[C@H](c1ccc(F)cc1)N(Cc1cccc(C(=O)O)c1)C(=O)c1cnc2ccccc2c1 | FLT3 ITD | cell-free assay, competition with immobilised ligand | 1 µM | remaining binding | 100%
N[C@H]1CCN(c2nccc(-c3cnn4ncccc34)n2)C1 | FLT3 | binding | 1 µM | remaining binding | 99%
O=C(c1ccc(Nc2ncc(Cl)c(-c3ccc(Cl)s3)n2)cc1)N1CCC(N2CCCC2)CC1 | Receptor-type tyrosine-protein kinase FLT3 (FLT3, Homo sapiens, UniProt P36888, F691L/ITD) | binding, competition with immobilised ligand | 1 µM | remaining binding | 1.8%
CCOCCn1cc(C(=O)Nc2ccc(-n3nc(-c4cccnc4)cc3C(F)(F)F)cn2)ccc1=O | FLT3 D835H | cell-free assay, competition with immobilised ligand | 1 µM | remaining binding | 87%
C[C@H]1CCN(c2nccc(-c3cnn4ncccc34)n2)C1 | FLT3 D835V | binding | 1 µM | remaining binding | 53%
O=C(c1ccc(Nc2ncc(Cl)c(-c3cc4ccccc4s3)n2)cc1)N1CCC(N2CCCC2)CC1 | FLT3 R834Q | binding, competition with immobilised ligand | 1 µM | remaining binding | 11%
CCCOc1ccc([C@H]2[C@H](C(=O)O)[C@@H](c3ccc4c(c3)OCO4)CN2CC(=O)Nc2c(CC)cccc2CC)cc1 | FLT3 ITD | cell-free assay, competition with immobilised ligand | 1 µM | remaining binding | 81%
CN(CCCC(F)(F)F)c1nccc(-c2cnn3ncccc23)n1 | FLT3 | binding | 1 µM | remaining binding | 63%
